Values belong to the compound of their own block, whether it stands above or below them. Calls of active or inactive are those of the source. No cut-off for these calls is given here.
What was measured:
[1] = test system: INA-6; experiment: Downregulation of NVP-AUY922-induced HSF-1 protein expression in human INA-6 cells at 25 uM preincubated for 4 hrs followed by NVP-AUY922 addition measured after 4 hrs by Western blot method; assay type: functional, cell-based
Method in brief: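 INA-6 cells were pre-treated with compound for 4 h, then co-treated with the HSP90 inhibitor NVP-AUY922 for an additional 4 h. Cells were harvested and blotted for HSP72, HSP27, HSF1 or phospho-HSF1, with β-actin as the loading control. DMSO-only cells served as the negative control and NVP-AUY922-only cells as the positive control.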

[2] = test system: INA-6; experiment: Inhibition of heat shock response in human INA-6 cells assessed as reduction in HSF-1 mediated upregulation of the heat shock protein HSP72 at 25 uM preincubated for 4 hrs followed by HSP90 inhibitor and HSR inducer NVP-AUY922 addition measured after 4 hrs by ELISA; assay type: functional, cell-based
Method in brief: (§1)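 HSP72 quantified by ELISA in the same protein lysates used for Western blots. INA-6 cells received compound for 4 h, then NVP-AUY922 co-treatment for 4 h more to stimulate HSF1. DMSO-only and NVP-AUY922-only cells served as negative and positive controls.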

[3] = test system: INA-6; experiment: Inhibition of heat shock response in human INA-6 cells assessed as reduction in HSF-1 mediated upregulation of the heat shock protein HSP27 at 25 uM preincubated for 4 hrs followed by HSP90 inhibitor and HSR inducer NVP-AUY922 addition measured after 4 hrs by Western blot method; assay type: functional, cell-based
Method in brief: (§2)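 INA-6 myeloma cells pretreated with test compound for 4 h, then co-treated with the HSP90 inhibitor/HSR inducer NVP-AUY922 for a further 4 h. Cells harvested; HSP72, HSP27, HSF1 or phospho-HSF1 probed by Western blot with β-actin as loading control. DMSO-only cells were the negative control; NVP-AUY922-only cells were the positive control.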

[4] = biological target: T1, Heat shock factor protein 1 (Homo sapiens) (UniProt Q00613); experiment: Inhibition of NVP-AUY922-induced HSF-1 phosphorylation at S326 residue in human INA-6 cells at 25 uM preincubated for 4 hrs followed by NVP-AUY922 addition measured after 4 hrs by Western blotting method; assay type: cell-based; method in brief: as §2
T1 sequence (whole entry): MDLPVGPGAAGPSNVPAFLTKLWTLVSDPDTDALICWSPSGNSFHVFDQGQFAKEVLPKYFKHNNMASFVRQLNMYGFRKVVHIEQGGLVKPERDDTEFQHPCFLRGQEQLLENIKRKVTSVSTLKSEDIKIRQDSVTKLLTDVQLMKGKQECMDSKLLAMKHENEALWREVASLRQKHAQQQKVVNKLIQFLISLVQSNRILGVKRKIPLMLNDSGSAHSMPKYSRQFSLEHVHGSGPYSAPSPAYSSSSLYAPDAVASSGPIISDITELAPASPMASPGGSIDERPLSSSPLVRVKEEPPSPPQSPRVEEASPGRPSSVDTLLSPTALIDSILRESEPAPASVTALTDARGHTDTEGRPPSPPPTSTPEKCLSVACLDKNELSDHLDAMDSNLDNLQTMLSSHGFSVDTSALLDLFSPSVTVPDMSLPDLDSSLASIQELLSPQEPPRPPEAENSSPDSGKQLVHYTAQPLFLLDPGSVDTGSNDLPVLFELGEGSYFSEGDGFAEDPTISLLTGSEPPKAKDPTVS

[5] = test system: INA-6; experiment: Induction of apoptosis in human INA-6 cells at 6.3 to 8.6 uM after 72 hrs by annexin V-FITC/propidium iodide staining-based flow cytometry method; assay type: functional, cell-based
Method in brief: (§3)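 INA-6 cells incubated three days with DMSO or increasing compound concentrations. Viability read by annexin V-FITC/propidium iodide staining and flow cytometry. Double-negative (viable) fractions used to fit dose-response curves from three independent experiments; mean ± SD reported.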

[6] = test system: INA-6; experiment: Inhibition of heat shock response in human INA-6 cells assessed as reduction in HSF-1 mediated upregulation of the heat shock protein HSP72 at 25 uM preincubated for 4 hrs followed by HSP90 inhibitor and HSR inducer NVP-AUY922 addition measured after 4 hrs by Western blot method; assay type: functional, cell-based; method in brief: as §2
[7] = test system: INA-6; experiment: Effect on NVP-AUY922-induced HSF-1 mRNA expression in human INA-6 cells at 25 uM preincubated for 4 hrs followed by NVP-AUY922 addition measured after 4 hrs by RT-PCR method; assay type: functional, cell-based
Method in brief: (§4)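 INA-6 cells exposed to compound for 4 h, then co-treated with 10 nM NVP-AUY922 for another 4 h. Total RNA isolated; HSP27, HSP72 and HSF1 transcripts measured by real-time PCR and normalized to α-tubulin. Means and standard deviations from three independent experiments.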

[8] = test system: INA-6; experiment: Inhibition of heat shock response in human INA-6 cells assessed as reduction in HSF-1 mediated upregulation of the heat shock protein HSP27 at 25 uM preincubated for 4 hrs followed by HSP90 inhibitor and HSR inducer NVP-AUY922 addition measured after 4 hrs
[9] = test system: INA-6; experiment: Induction of apoptosis in human INA-6 cells preincubated for 4 hrs followed by NVP-AUY922 addition measured after 68 hrs by annexin V-FITC/propidium iodide staining-based flow cytometry method; assay type: functional, cell-based
Method in brief: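 INA-6 cells received DMSO or test compound for 72 h. At 4 h, DMSO or 10 nM NVP-AUY922 was added for the remaining 68 h. Viable fraction measured by annexin V-FITC/PI flow cytometry and expressed relative to the matching DMSO controls; means ± SD of three independent experiments.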

[10] = test system: INA-6; experiment: Downregulation of NVP-AUY922-induced HSF-1 protein expression in human INA-6 cells at 10 uM preincubated for 4 hrs followed by NVP-AUY922 addition measured after 4 hrs by Western blot method; assay type: functional, cell-based
Method in brief: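 INA-6 cells received the dual DNA-PK/mTOR inhibitor for 4 h, then 10 nM NVP-AUY922 was added for another 4 h. Protein lysates were Western blotted for HSF1, phospho-HSF1, HSP72 and HSP27, with α-tubulin as the loading control.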

[11] = biological target: T1, Heat shock factor protein 1 (Homo sapiens); experiment: Inhibition of NVP-AUY922-induced HSF-1 phosphorylation in human INA-6 cells at 10 uM preincubated for 4 hrs followed by NVP-AUY922 addition measured after 4 hrs by Western blot method; assay type: cell-based
Method in brief: (§5)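 INA-6 cells given the dual DNA-PK/mTOR inhibitor NU7441 for 4 h, then co-treated with 10 nM NVP-AUY922 for 4 h more. Protein lysates analysed by Western blot for HSF1, phospho-HSF1, HSP72 and HSP27, with α-tubulin as loading control.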

[12] = test system: INA-6; experiment: Inhibition of heat shock response in human INA-6 cells assessed as reduction in HSF-1 mediated upregulation of the HSP72 protein expression at 10 uM preincubated for 4 hrs followed by HSP90 inhibitor and HSR inducer NVP-AUY922 addition measured after 4 hrs by Western blot method; assay type: functional, cell-based; method in brief: as §5
[13] = test system: INA-6; experiment: Downregulation of NVP-AUY922-induced HSF-1 mRNA expression in human INA-6 cells at 10 uM preincubated for 4 hrs followed by NVP-AUY922 addition measured after 4 hrs by RT-PCR method; assay type: functional, cell-based
Method in brief: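 INA-6 myeloma cells were treated with the dual DNA-PK/mTOR inhibitor for 4 h, then co-treated with 10 nM NVP-AUY922 for a further 4 h. Total RNA was isolated and HSF1 and HSP72 mRNA was measured by RT-PCR. Values were normalized to α-tubulin.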

[14] = test system: INA-6; experiment: Inhibition of heat shock response in human INA-6 cells assessed as reduction in HSF-1 mediated upregulation of the HSP72 mRNA expression at 10 uM preincubated for 4 hrs followed by HSP90 inhibitor and HSR inducer NVP-AUY922 addition measured after 4 hrs by RT-PCR method; assay type: functional, cell-based
Method in brief: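 Cells pretreated 4 h with NU7441, then 10 nM NVP-AUY922 added for 4 h. Total mRNA isolated; HSF1 and HSP72 levels determined by RT-PCR and normalized to α-tubulin.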

[15] = test system: INA-6; experiment: Induction of apoptosis in human INA-6 cells up to 50 uM after 72 hrs by annexin V-FITC/propidium iodide staining-based flow cytometry method; assay type: functional, cell-based; method in brief: as §3
[16] = test system: INA-6; experiment: Inhibition of heat shock response in human INA-6 cells assessed as reduction in HSF-1 mediated upregulation of the heat shock protein HSP72 at 50 uM preincubated for 4 hrs followed by HSP90 inhibitor and HSR inducer NVP-AUY922 addition measured after 4 hrs by ELISA; assay type: functional, cell-based; method in brief: as §1
[17] = test system: INA-6; experiment: Inhibition of heat shock response in human INA-6 cells assessed as reduction in HSF-1 mediated upregulation of the heat shock protein HSP27 at 50 uM preincubated for 4 hrs followed by HSP90 inhibitor and HSR inducer NVP-AUY922 addition measured after 4 hrs by Western blot method; assay type: functional, cell-based; method in brief: as §2
[18] = test system: INA-6; experiment: Inhibition of heat shock response in human INA-6 cells assessed as reduction in HSF-1 mediated upregulation of the heat shock protein HSP72 at 50 uM preincubated for 4 hrs followed by HSP90 inhibitor and HSR inducer NVP-AUY922 addition measured after 4 hrs by Western blot method; assay type: functional, cell-based; method in brief: as §2
[19] = test system: INA-6; experiment: Effect on NVP-AUY922-induced HSF-1 mRNA expression in human INA-6 cells at 50 uM preincubated for 4 hrs followed by NVP-AUY922 addition measured after 4 hrs by RT-PCR method; assay type: functional, cell-based; method in brief: as §4
[20] = test system: INA-6; experiment: Inhibition of heat shock response in human INA-6 cells assessed as reduction in HSF-1 mediated upregulation of the heat shock protein HSP72 at 12.5 uM preincubated for 4 hrs followed by HSP90 inhibitor and HSR inducer NVP-AUY922 addition measured after 4 hrs by ELISA; assay type: functional, cell-based; method in brief: as §1
[21] = test system: INA-6; experiment: Effect on NVP-AUY922-induced HSF-1 mRNA expression in human INA-6 cells at 12.5 uM preincubated for 4 hrs followed by NVP-AUY922 addition measured after 4 hrs by RT-PCR method; assay type: functional, cell-based; method in brief: as §4
[22] = test system: INA-6; experiment: Inhibition of heat shock response in human INA-6 cells assessed as reduction in HSF-1 mediated upregulation of the heat shock protein HSP27 at 12.5 uM preincubated for 4 hrs followed by HSP90 inhibitor and HSR inducer NVP-AUY922 addition measured after 4 hrs by ELISA; assay type: functional, cell-based
[23] = test system: INA-6; experiment: Inhibition of heat shock response in human INA-6 cells assessed as reduction in HSF-1 mediated upregulation of the heat shock protein HSP27 at 12.5 uM preincubated for 4 hrs followed by HSP90 inhibitor and HSR inducer NVP-AUY922 addition measured after 4 hrs by Western blot method; assay type: functional, cell-based; method in brief: as §2
[24] = test system: INA-6; experiment: Inhibition of heat shock response in human INA-6 cells assessed as reduction in HSF-1 mediated upregulation of the heat shock protein HSP72 at 12.5 uM preincubated for 4 hrs followed by HSP90 inhibitor and HSR inducer NVP-AUY922 addition measured after 4 hrs by Western blot method; assay type: functional, cell-based; method in brief: as §2
[25] = biological target: Heat shock factor protein 1 (Homo sapiens) (UniProt Q00613); experiment: Inhibition of NVP-AUY922-induced HSF-1 phosphorylation at S326 residue in human INA-6 cells at 50 uM preincubated for 4 hrs followed by NVP-AUY922 addition measured after 4 hrs by Western blot method; assay type: cell-based; method in brief: as §2
[26] = test system: INA-6; experiment: Inhibition of heat shock response in human INA-6 cells assessed as reduction in HSF-1 mediated upregulation of the heat shock protein HSP27 at 50 uM preincubated for 4 hrs followed by HSP90 inhibitor and HSR inducer NVP-AUY922 addition measured after 4 hrs by ELISA; assay type: functional, cell-based
[27] = test system: INA-6; experiment: Downregulation of NVP-AUY922-induced HSF-1 protein expression in human INA-6 cells at 50 uM preincubated for 4 hrs followed by NVP-AUY922 addition measured after 4 hrs by Western blot method; assay type: functional, cell-based; method in brief: as §2

inhibition [4]: Active
Compound: NCCOCCOCCNCCOc1ccc(C(C(=O)NCc2ccccc2)N(C(=O)CCc2ccccc2)C2CC2)cc1 (stereo unspecified)
Activity [1]: Active | inhibition [2]: Active | inhibition [3]: Active | Activity [5]: Active | inhibition [6]: Active | Activity [7]: inactive | inhibition [8]: Active | Activity [9]: Active

inhibition [11]: Active
Compound: O=c1cc(N2CCOCC2)oc2c(-c3cccc4c3sc3ccccc34)cccc12
Activity [10]: Active | inhibition [12]: Active | Activity [13]: Active | inhibition [14]: Active

The remaining lines, values behind:

Compound: COc1ccc(/C=C/C(=O)N(Cc2ccc(OC)cc2)C(C(=O)NCc2ccccc2)c2ccccc2Br)cc1 (racemic)
Activity [15]: inactive | HSP72 upregulation inhibition (active/not active) [16]: inactive | activity call (active/not active) for inhibition of HSP27 upregulation [17]: inactive | heat shock response inhibition (active/not active) [18]: inactive | Activity [19]: inactive

Compound: NCCOCCOCCNCCCCOc1ccc(CCC(=O)N(C2CC2)C(C(=O)NCc2ccccc2)c2ccc(Br)cc2)cc1 (racemic)
inhibition [20]: inactive | Activity [5]: Active | Activity [21]: inactive | inhibition [22]: inactive | inhibition [23]: inactive | inhibition [24]: inactive

Compound: N-(2-(Benzylamino)-1-(2-bromophenyl)-2-oxoethyl)-N-cyclopropylcinnamamide
inhibition [25]: Active | HSP72 upregulation inhibition (active/not active) [16]: Active | heat shock response inhibition (active/not active) [26]: Active | activity call (active/not active) for inhibition of HSP27 upregulation [17]: Active | Activity [27]: Active | heat shock response inhibition (active/not active) [18]: Active
